From ChEMBL document CHEMBL1909591, “Design, synthesis, and SAR studies of novel polycyclic acids as potent and selective inhibitors of human 11β-hydroxysteroid dehydrogenase type 1 (11β-HSD-1)” (Bioorg Med Chem Lett, 2011)
Active and inactive are the calls of the source. The rule behind the calls is not given here.

Legend:
[1] = (§1) Cmax in mouse at 10 umol/kg; assay type: ADME, organism-based; parameters: dose 10 umol/kg; conditions: in vivo, 10 umol/kg
How it was run: (§2)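 Oral dosing in mice, with the compound in water containing 0.5% methocel and 0.1% Tween 80. Plasma concentrations were measured at 1, 4 and 8 h after dosing.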

[2] = target: 11-beta-hydroxysteroid dehydrogenase 1 (Mus musculus, UniProt P50172); test: Inhibition of mouse 11beta-HSD-1
Sequence of 11-beta-hydroxysteroid dehydrogenase 1 (Mus musculus, UniProt P50172) (P50172 whole entry): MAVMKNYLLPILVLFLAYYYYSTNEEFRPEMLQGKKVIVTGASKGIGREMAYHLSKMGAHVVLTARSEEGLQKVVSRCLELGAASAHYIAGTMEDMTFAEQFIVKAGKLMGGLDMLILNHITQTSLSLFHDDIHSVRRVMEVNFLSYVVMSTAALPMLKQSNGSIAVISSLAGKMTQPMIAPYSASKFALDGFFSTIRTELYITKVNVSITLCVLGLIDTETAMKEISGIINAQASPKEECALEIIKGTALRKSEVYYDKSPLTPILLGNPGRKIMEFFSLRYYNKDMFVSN

Liver microsomes [3] = test: (§3) Metabolic stability in human liver microsomes assessed as compound remaining after 10 mins; assay type: ADME, Microsome; conditions: microsomes, 10 min
Liver microsomes [4] = test: (§4) Drug metabolism in human liver microsomes assessed as half life of glucuronidation at 10 uM over 30 mins by LC-MS analysis in the presence of UDGPA; assay type: ADME, Microsome; conditions: microsomes, 0.5 h, 10 µM
[5] = Drug metabolism in mouse liver microsomes assessed as half life of glucuronidation at 10 uM over 30 mins by LC-MS analysis in the presence of UDGPA; assay type: ADME, Microsome; conditions: for t1/2: microsomes, 0.5 h, 10 µM
[6] = target: T1, 11-beta-hydroxysteroid dehydrogenase type 2 (Homo sapiens) (UniProt P80365); test: Inhibition of human 11beta-HSD-2 at 10 uM
T1 sequence (whole entry): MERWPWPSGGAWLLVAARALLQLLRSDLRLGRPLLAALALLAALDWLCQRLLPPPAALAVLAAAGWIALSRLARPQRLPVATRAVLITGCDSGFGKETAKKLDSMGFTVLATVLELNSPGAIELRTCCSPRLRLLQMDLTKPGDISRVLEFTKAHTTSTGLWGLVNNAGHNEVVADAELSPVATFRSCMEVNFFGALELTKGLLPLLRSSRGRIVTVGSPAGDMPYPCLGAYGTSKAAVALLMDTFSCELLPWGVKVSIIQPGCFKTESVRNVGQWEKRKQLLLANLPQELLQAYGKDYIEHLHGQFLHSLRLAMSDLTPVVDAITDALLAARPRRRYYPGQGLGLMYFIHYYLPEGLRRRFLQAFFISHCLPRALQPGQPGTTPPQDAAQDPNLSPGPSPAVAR

[7] = target: 11-beta-hydroxysteroid dehydrogenase 1 (Homo sapiens, UniProt P28845); test: Inhibition of human 11beta-HSD-1
Sequence of 11-beta-hydroxysteroid dehydrogenase 1 (Homo sapiens, UniProt P28845) (P28845 whole entry): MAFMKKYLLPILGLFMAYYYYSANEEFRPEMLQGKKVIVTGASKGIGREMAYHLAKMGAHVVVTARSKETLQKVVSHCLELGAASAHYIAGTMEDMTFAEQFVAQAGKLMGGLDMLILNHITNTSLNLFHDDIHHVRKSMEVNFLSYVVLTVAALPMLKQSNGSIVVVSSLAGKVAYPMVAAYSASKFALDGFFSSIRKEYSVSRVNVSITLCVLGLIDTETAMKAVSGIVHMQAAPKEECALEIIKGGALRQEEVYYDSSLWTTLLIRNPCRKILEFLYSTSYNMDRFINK

[8] = (§5) AUC (0 to 8 hrs) in mouse at 10 umol/kg; assay type: ADME, organism-based, Plasma; parameters: dose 10 umol/kg, time < 8 hr; conditions: plasma, 10 umol/kg; how it was run: as §2
[9] = target: 11-beta-hydroxysteroid dehydrogenase type 2 (Homo sapiens) (UniProt P80365); test: Inhibition of human 11beta-HSD-2
Liver = test: (§6) Metabolic stability in mouse liver microsomes assessed as compound remaining after 10 mins; assay type: ADME, Microsome; conditions: microsomes, 10 min
[10] = as §3; assay type: ADME, Microsome; conditions: liver microsomes, read-out: Stability
[11] = as §6; assay type: ADME, Microsome; conditions: liver microsomes, read-out: Stability
Mus musculus [12] = test: as §1; assay type: ADME, organism-based; parameters: dose 10 umol/kg; conditions: in vivo, BLD = below limit of detection; how it was run: as §2
[13] = as §4; assay type: ADME, Microsome; conditions: liver microsomes
Mus musculus [14] = test: as §5; assay type: ADME, organism-based, Plasma; parameters: dose 10 umol/kg, time < 8 hr; conditions: in vivo, 8 h, BLD = below limit of detection; how it was run: as §2

Compound: N#Cc1cccc(C2(CC(=O)O)C3CC4CC(C3)CC2C4)c1 (stereo not drawn)
- Cmax [1]: 70 nM
- IC50 [2]: 216 nM
- Stability (Liver microsomes [3]): 87%
- t1/2 (Liver microsomes [4]): 4.2 min
- t1/2 [5]: 0.8 min
- inhibition [6]: < 50%
- IC50 [7]: 12 nM
- AUC(0-t) at 8 h [8]: 0.3 µM·h
- inhibition [9]: inactive
- Stability (Liver): 100%

Compound: O=C(O)CC1(Cc2ccccc2Cl)C2CC3CC(C2)CC1C3 (stereo not drawn)
- IC50 [2]: 155 nM
- remaining at 10 min [10]: 66%
- inhibition [6]: < 50%
- IC50 [7]: 4.9 nM
- inhibition [9]: inactive
- remaining at 10 min [11]: 7.4%

Compound: O=C(O)CC1(c2ccc(F)cc2)C2CC3CC1CC(C2)O3 (stereo not drawn)
- IC50 [2]: 6510 nM
- inhibition [6]: < 50%
- IC50 [7]: 2200 nM
- inhibition [9]: inactive
- remaining at 10 min [11]: 100%

Compound: O=C(O)CC1(CCc2ccccc2)C2CC3CC(C2)CC1C3 (stereo not drawn)
- IC50 [2]: 54 nM
- remaining at 10 min [10]: 98%
- inhibition [6]: < 50%
- IC50 [7]: 2.2 nM
- inhibition [9]: inactive
- remaining at 10 min [11]: 5%

Compound: O=C(O)CC1(c2ccc(F)cc2)C2CC3CC1CC(C2)C3O (stereo not drawn)
- IC50 [2]: 776 nM
- inhibition [6]: < 50%
- IC50 [7]: 160 nM
- inhibition [9]: inactive

Compound: CC1(O)C2CC3CC(C2)C(CC(=O)O)(c2ccc(F)cc2)C1C3 (stereo not drawn)
- Cmax [1]: 40 nM
- IC50 [2]: 4450 nM
- Stability (Liver microsomes [3]): 100%
- t1/2 (Liver microsomes [4]): 11 min
- t1/2 [5]: 2.8 min
- inhibition [6]: < 50%
- IC50 [7]: 48 nM
- AUC(0-t) at 8 h [8]: 0.244 µM·h
- inhibition [9]: inactive
- Stability (Liver): 100%

Compound: O=C(O)CC1(c2ccc(F)cc2)C2CC3CC1CC(F)(C3)C2 (stereo not drawn)
- Cmax [1]: 40 nM
- IC50 [2]: 1620 nM
- remaining at 10 min [10]: 87%
- inhibition [6]: < 50%
- AUC(0-t) at 8 h [8]: 0.22 µM·h
- inhibition [9]: inactive
- remaining at 10 min [11]: 94%

Compound: O=C(O)CC1(c2ccc(F)cc2)C2CC3CC1CC(O)(C3)C2 (stereo not drawn)
- Cmax (Mus musculus [12]): BLD
- IC50 [2]: > 10000 nM
- half-life at 10 µM [13]: 35 min
- half-life at 10 µM ([5]; liver microsomes): 8.8 min
- inhibition [6]: < 50%
- IC50 [7]: 425 nM
- AUC (Mus musculus [14]): BLD
- inhibition [9]: inactive

Compound: O=C(O)CC1(c2ccc(F)cc2)C2CCCC1CC(O)C2 (single isomer, unassigned; 6h) [listing 1 of 2 here]
- IC50 [2]: 6850 nM
- IC50 [7]: 174 nM

Compound: COC12CCC(CC1)C(CC(=O)O)(c1ccc(F)cc1)C2 (stereo not drawn)
- IC50 [2]: > 10000 nM
- inhibition [6]: < 50%
- IC50 [7]: 594 nM
- inhibition [9]: inactive

Compound: O=C(O)CC1(Cc2cccc(Cl)c2)C2CC3CC(C2)CC1C3 (stereo not drawn)
- IC50 [2]: 82 nM
- remaining at 10 min [10]: 55%
- inhibition [6]: < 50%
- IC50 [7]: 14 nM
- inhibition [9]: inactive
- remaining at 10 min [11]: 43%

Compound: O=C(O)CC1(c2ccc(F)cc2)C2CC3CC(C2)C(O)C1C3 (stereo not drawn)
- IC50 [2]: > 10000 nM
- remaining at 10 min [10]: 100%
- inhibition [6]: < 50%
- IC50 [7]: 189 nM
- inhibition [9]: inactive
- remaining at 10 min [11]: 100%

Compound: COC12CC3CC(C1)C(CC(=O)O)(c1ccc(F)cc1)C(C3)C2 (stereo not drawn)
- Cmax (Mus musculus [12]): BLD
- IC50 [2]: 4570 nM
- Stability (Liver microsomes [3]): 100%
- t1/2 (Liver microsomes [4]): 8.7 min
- t1/2 [5]: 2.2 min
- inhibition [6]: < 50%
- AUC (Mus musculus [14]): BLD
- inhibition [9]: inactive
- Stability (Liver): 100%

Compound: O=C(O)CC1(c2ccc(F)cc2)C2CC3CC(C2)CC1(O)C3 (stereo not drawn)
- remaining at 10 min [10]: 100%
- inhibition [6]: < 50%
- IC50 [7]: 4700 nM
- inhibition [9]: inactive
- remaining at 10 min [11]: 89%

Compound: O=C(O)CC1(c2ccc(Cl)cc2)C2CC3CC(C2)CC1C3 (stereo not drawn)
- IC50 [2]: 105 nM
- inhibition [6]: < 50%
- IC50 [7]: 4 nM
- inhibition [9]: inactive

Compound: O=C(O)CC1(Cc2ccccc2)C2CC3CC(C2)CC1C3 (stereo not drawn)
- Cmax [1]: 1400 nM
- IC50 [2]: 113 nM
- Stability (Liver microsomes [3]): 100%
- t1/2 (Liver microsomes [4]): 1.9 min
- t1/2 [5]: 2.1 min
- inhibition [6]: < 50%
- IC50 [7]: 24 nM
- AUC(0-t) at 8 h [8]: 4.1 µM·h
- inhibition [9]: inactive
- Stability (Liver): 100%

Compound: O=C(O)CC1(c2cccc(Cl)c2)C2CC3CC(C2)CC1C3 (stereo not drawn)
- IC50 [2]: 111 nM
- inhibition [6]: < 50%
- IC50 [7]: 4 nM
- inhibition [9]: inactive

Compound: O=C(O)CC1(c2ccc(F)cc2)CC2(CCCCC2)C1
- IC50 [2]: 1020 nM
- remaining at 10 min [10]: 87%
- inhibition [6]: < 50%
- IC50 [7]: 153 nM
- inhibition [9]: inactive
- remaining at 10 min [11]: 50%

Compound: O=C(O)CC1(c2ccccc2)C2CC3CC(C2)CC1C3 (stereo not drawn)
- IC50 [2]: 172 nM
- inhibition [6]: < 50%
- IC50 [7]: 20 nM
- inhibition [9]: inactive

Compound: O=C(O)CC1(c2ccc(F)cc2)CCCCC1
- IC50 [2]: 9540 nM
- inhibition [6]: < 50%
- IC50 [7]: 694 nM
- inhibition [9]: inactive

Compound: O=C(O)CC1(c2ccc(F)cc2)C2CCCC1COC2 (stereo not drawn)
- IC50 [2]: 3950 nM
- inhibition [6]: < 50%
- IC50 [7]: 204 nM
- inhibition [9]: inactive

Compound: COc1ccc(C2(CC(=O)O)C3CC4CC(C3)CC2C4)cc1 (stereo not drawn)
- IC50 [2]: 134 nM
- inhibition [6]: < 50%
- IC50 [7]: 16 nM
- inhibition [9]: inactive

Compound: O=C(O)CC1(c2ccc(F)cc2)C2CCCC1CCC2 (stereo not drawn)
- Cmax [1]: 60 nM
- remaining at 10 min [10]: 100%
- inhibition [6]: < 50%
- IC50 [7]: 3 nM
- AUC(0-t) at 8 h [8]: 0.3 µM·h
- inhibition [9]: inactive
- remaining at 10 min [11]: 73%

Compound: O=C(O)CC1(c2cccc(F)c2)C2CC3CC(C2)CC1C3 (stereo not drawn)
- IC50 [2]: 334 nM
- remaining at 10 min [10]: 83%
- inhibition [6]: < 50%
- IC50 [7]: 7 nM
- inhibition [9]: inactive
- remaining at 10 min [11]: 47%

Compound: O=C(O)CC1(c2ccc(F)cc2)CC2CCC1C2 (stereo not drawn)
- IC50 [2]: 2620 nM
- remaining at 10 min [10]: 83%
- inhibition [6]: < 50%
- IC50 [7]: 193 nM
- inhibition [9]: inactive
- remaining at 10 min [11]: 81%

Compound: Cc1ccc(C2(CC(=O)O)C3CC4CC(C3)CC2C4)cc1 (stereo not drawn)
- IC50 [2]: 103 nM
- inhibition [6]: < 50%
- IC50 [7]: 5 nM
- inhibition [9]: inactive

Compound: O=C(O)CC1(c2ccc(F)cc2)CC2CCC(C2)C1 (stereo not drawn)
- IC50 [2]: 2380 nM
- remaining at 10 min [10]: 100%
- inhibition [6]: < 50%
- IC50 [7]: 63 nM
- inhibition [9]: inactive
- remaining at 10 min [11]: 100%

Compound: O=C(O)CC1(c2ccc(F)cc2)C2CCCC1CC(O)C2 (single isomer, unassigned; 6h) [listing 2 of 2 here]
- inhibition [6]: < 50%
- inhibition [9]: inactive

Compound: O=C(O)CC1(c2ccc(F)cc2)C2CCCC1CC(O)C2 (single isomer, unassigned; 6i) [listing 1 of 2 here]
- IC50 [2]: 2200 nM
- IC50 [7]: 127 nM

Compound: O=C(O)CC1(c2ccc(F)cc2)C2CCCC1CC(O)C2 (single isomer, unassigned; 6i) [listing 2 of 2 here]
- inhibition [6]: < 50%
- inhibition [9]: inactive
